Measurements pooled from the literature.

With C[C@@H](Oc1cc(-c2cnn(C3CCNCC3)c2)cnc1N)c1c(Cl)ccc(F)c1Cl the inhibition was 64.4% (NCI-H2228; cell growth or viability, MTT; 0.2 µg/mL, 72 h).
For c1cc2c(cc1CNCC1(N3CCCC3)COC1)OCCO2, the viability was 96.6% (A 172; cell growth or viability; 30 µM, 48 h).
NC(=S)NN=C(CS(=O)(=O)c1ccccc1)c1ccc(F)cc1 has a viability of 45.4% (SK-MEL-23; cell growth or viability, MTT; 25 µM, 48 h).
The viability of Clc1ccccc1-c1ccc(CNCC2(N3CCCC3)COC2)o1 is reported as 70.6% (A 172; cell growth or viability; 30 µM, 48 h).
For Cc1cc(Nc2ncc(Cl)c(Nc3ccccc3S(=O)(=O)C(C)C)n2)c(OC(C)C)cc1C1CCNCC1, the inhibition was 80% (NCI-H2228; cell growth or viability, MTT; 1 µg/mL, 72 h).
COc1cc(Nc2nccc(-c3cnn4nc(OC)ccc34)n2)cc(C(F)(F)F)c1 gave an IC50 of 180 nM (HT-1080; cell growth or viability, ATP luminescence).
For Cc1ccc(C(CS(=O)(=O)c2ccccc2)=NNc2nc(-c3ccc(OCCCCOc4ccc(-c5csc(NN=C(CS(=O)(=O)c6ccccc6)c6ccc(C)cc6)n5)cc4)cc3)cs2)cc1, the viability was 58.6% (SK-MEL-23; cell growth or viability, MTT; 6.3 µM, 48 h).
For c1ccc(-c2ccc(CNCC3(N4CCCC4)COC3)o2)cc1, the viability was 78.5% (A 172; cell growth or viability; 30 µM, 48 h).
For NCCOc1cc(NC(=O)c2cccc(C(=O)Nc3cc(OCCN)c4ccccc4n3)n2)nc2ccccc12, the IC50 was 300 nM (HT-1080; cell growth or viability, ATP luminescence; 72 h).
The viability of c1ccc(-c2ccc(CNCC3(N4CCCC4)COC3)s2)cc1 is reported as 74.6% (A 172; cell growth or viability; 30 µM, 48 h).
COc1cccc(Oc2ccccc2NC(=O)CNC(=O)c2cccc3ccccc23)c1 has a GI50 of 166 nM (RXF 393; cell growth or viability, SRB; 48 h).
Cc1ccc(C(CS(=O)(=O)c2ccccc2)=NN=C2N=C(c3ccc(Br)cc3)CS2)cc1 gave a viability of 45.7% (SK-MEL-23; cell growth or viability, MTT; 100 µM, 48 h).
With Fc1ccc2[nH]cc(CNCC3(N4CCC(F)C4)COC3)c2c1 (stereo not drawn) the viability was 80.6% (A 172; cell growth or viability; 30 µM, 48 h).
With CC(C)(C)c1nc(-c2cccc(NS(=O)(=O)c3c(F)cccc3F)c2F)c(-c2ccnc(N)n2)s1 the viability was 34.4% (SK-MEL-23; cell growth or viability, MTT; 100 µM, 48 h).
CC(C)(O)[C@H]1CC[C@H](Nc2ccc3ncc(-c4cccc(C(F)(F)F)c4)n3n2)CC1 gave an EC50 of 1100 nM (T24; colony formation).
Cc1cccc2cc(CNCC3(N4CCCC4)COC3)cnc12 has a viability of 92.6% (A 172; cell growth or viability; 30 µM, 48 h).
With Cc1ccc(C(CS(=O)(=O)c2ccccc2)=NNc2nc(C)c(N=Nc3cccc(C)c3)s2)cc1 the viability was 59.5% (SK-MEL-23; cell growth or viability, MTT; 1.6 µM, 48 h).
For COc1cc(-c2ccc(-c3ccc(C(=N)N)nc3)s2)cc(OC)c1OC, the GI50 was 2190 nM (RXF 393; cell growth or viability).
